These results are taken from ChEMBL document CHEMBL1123623, “Synthesis of some [N-(2-haloalkyl)amino]tetralin derivatives as potential irreversible labels for bovine anterior pituitary D2 dopamine receptors” (J Med Chem, 1987).

Assay [1] deals with T1, D(2) dopamine receptor (Bos taurus, UniProt P20288). The assay can be described thus: Ability to displace [3H]spiperone binding from anterior pituitary Dopamine receptor D2 in the absence of GTP; NA means inactive. A digest of the protocol: (§1)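 Bovine anterior pituitary membranes; displacement of [3H]spiperone (ca. 500 pM) with no GTP added. Specific binding defined with 3.3 μM (+)-butaclamol; buffer with 0.1% ascorbic acid in place of dithiothreitol. Triplicate points; IC50 corrected for [3H]spiperone concentration, plus pseudo Hill coefficient. Mean ± SEM (n ≥ 3) or mean ± range (n = 2).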

Assay [2] addresses T1, D(2) dopamine receptor. Put plainly: Ability to displace [3H]spiperone binding from anterior pituitary Dopamine receptor D2 in the presence of 100 uM GTP. An outline of the steps: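 [3H]spiperone (ca. 500 pM) displacement in bovine anterior pituitary membranes in the presence of 100 μM GTP. Nonspecific binding set with 3.3 μM (+)-butaclamol; 0.1% ascorbic acid replaced dithiothreitol. Points in triplicate; IC50 corrected for radioligand concentration, with pseudo Hill coefficient. Mean ± SEM (n ≥ 3) or mean ± range (n = 2).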

Assay [3] addresses T1, D(2) dopamine receptor. The assay can be described thus: Ability to displace [3H]spiperone binding from anterior pituitary Dopamine receptor D2 in the absence of GTP. An outline of the steps:
as §1

By IC50 is commonly meant the concentration that inhibits the measured activity by half.

T1 sequence (P20288 whole entry): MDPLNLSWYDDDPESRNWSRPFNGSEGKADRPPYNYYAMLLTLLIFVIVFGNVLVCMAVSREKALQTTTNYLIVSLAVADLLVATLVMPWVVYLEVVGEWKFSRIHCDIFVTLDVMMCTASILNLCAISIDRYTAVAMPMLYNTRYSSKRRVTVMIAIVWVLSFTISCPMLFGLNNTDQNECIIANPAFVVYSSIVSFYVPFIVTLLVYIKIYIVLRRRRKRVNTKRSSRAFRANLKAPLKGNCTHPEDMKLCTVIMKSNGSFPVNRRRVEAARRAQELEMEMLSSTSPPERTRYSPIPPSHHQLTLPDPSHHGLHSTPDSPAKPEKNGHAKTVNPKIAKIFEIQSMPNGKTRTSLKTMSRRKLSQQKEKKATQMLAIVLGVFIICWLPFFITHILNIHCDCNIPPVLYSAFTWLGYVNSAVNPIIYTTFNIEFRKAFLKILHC

As to `O=C(CCl)NC1CCc2cc(O)c(O)cc2C1` (stereo not given), the half-inhibitory concentration (IC50) result at D(2) dopamine receptor [1] was “Not Active”.

Regarding `CCCN(CCCl)C1CCc2cc(O)c(O)cc2C1` (stereo not given), the IC50 on D(2) dopamine receptor [2] amounted to 0.26 µM; on D(2) dopamine receptor [3], 0.076 µM.

In turn, `CN(CCCl)C1CCc2cc(O)ccc2C1` (stereo not given) yielded an IC50 at D(2) dopamine receptor [3] of 2.97 µM.

On to `COc1cc2c(cc1OC)CC(NCCCl)CC2.Cl` (stereo not given), for which, on D(2) dopamine receptor [1], the IC50 entry was “Not Active”.

As for `CCCN(CCBr)C1CCc2cc(O)c(O)cc2C1` (stereo not given), the IC50 was more than 100 µM at D(2) dopamine receptor [2] and 1.97 µM at D(2) dopamine receptor [3].

`CCCN(CCCl)C1CCc2cc(OC)c(OC)cc2C1.Cl` (stereo not given): the IC50 result at D(2) dopamine receptor [1] is on record as “Not Active”.

With `Oc1cc2c(cc1O)CC(NCCBr)CC2` (stereo not given), the IC50 was determined as 0.42 µM at D(2) dopamine receptor [2] and 0.17 µM at D(2) dopamine receptor [3].

With `COc1cc2c(cc1OC)CC(NCCO)CC2.Cl` (stereo not given), the IC50 entry on D(2) dopamine receptor [1] is listed as “Not Active”.

Take `CN(CCCl)C1CCc2c(ccc(O)c2O)C1` (stereo not given): the IC50 is more than 100 µM on D(2) dopamine receptor [2] and 32.2 µM at D(2) dopamine receptor [3].

On to `Oc1cc2c(cc1O)CC(NCCCl)CC2` (stereo not given), for which the IC50 on D(2) dopamine receptor [2] was more than 100 µM; at D(2) dopamine receptor [3], 0.3 µM.

`CN(CCCl)C1CCc2cc(O)c(O)cc2C1` (stereo not given): the IC50 on D(2) dopamine receptor [2] is 3.72 µM; on D(2) dopamine receptor [3], 1.82 µM.

With `Br.CCCN(CC(C)Br)C1CCc2cc(O)c(O)cc2C1` (stereo not given), the IC50 result at D(2) dopamine receptor [1] is “Not Active”.

`CCCN(CCO)C1CCc2cc(O)c(O)cc2C1` (stereo not given): the IC50 turned out to be 2.42 µM on D(2) dopamine receptor [2] and 0.42 µM on D(2) dopamine receptor [3].

On to `CC(Br)CNC1CCc2cc(O)c(O)cc2C1` (stereo not given), for which the IC50 came out at 1.01 µM on D(2) dopamine receptor [2] and 0.3 µM on D(2) dopamine receptor [3].

As for `CCCN(CCO)C1CCc2cc(OC)c(OC)cc2C1` (stereo not given), at D(2) dopamine receptor [1], the IC50 result is reported as “Not Active”.

For the molecule `COc1cc2c(cc1OC)CC(NC(=O)CCl)CC2` (stereo not given), the IC50 result at D(2) dopamine receptor [1] is on record as “Not Active”.

In the case of `CCCN(C(=O)CCl)C1CCc2cc(OC)c(OC)cc2C1` (stereo not given), the IC50 result on D(2) dopamine receptor [1] is “Not Active”.
